Source: ChEMBL document CHEMBL4177769, “Highly Selective and Potent Ectonucleotide Pyrophosphatase-1 (NPP1) Inhibitors Based on Uridine 5'-Pα,α-Dithiophosphate Analogues” (J Med Chem, 2018)
The source made the active and inactive calls. The rule behind the calls is not given here.

How the values were obtained:
[1] = target: T1, Ectonucleotide pyrophosphatase/phosphodiesterase family member 1 (Homo sapiens) (UniProt P22413); test: Inhibition of human NPP1 at 100 uM using pNP-TMP as substrate preincubated for 3 mins followed by substrate addition measured after 15 mins relative to control
T1 sequence (whole entry): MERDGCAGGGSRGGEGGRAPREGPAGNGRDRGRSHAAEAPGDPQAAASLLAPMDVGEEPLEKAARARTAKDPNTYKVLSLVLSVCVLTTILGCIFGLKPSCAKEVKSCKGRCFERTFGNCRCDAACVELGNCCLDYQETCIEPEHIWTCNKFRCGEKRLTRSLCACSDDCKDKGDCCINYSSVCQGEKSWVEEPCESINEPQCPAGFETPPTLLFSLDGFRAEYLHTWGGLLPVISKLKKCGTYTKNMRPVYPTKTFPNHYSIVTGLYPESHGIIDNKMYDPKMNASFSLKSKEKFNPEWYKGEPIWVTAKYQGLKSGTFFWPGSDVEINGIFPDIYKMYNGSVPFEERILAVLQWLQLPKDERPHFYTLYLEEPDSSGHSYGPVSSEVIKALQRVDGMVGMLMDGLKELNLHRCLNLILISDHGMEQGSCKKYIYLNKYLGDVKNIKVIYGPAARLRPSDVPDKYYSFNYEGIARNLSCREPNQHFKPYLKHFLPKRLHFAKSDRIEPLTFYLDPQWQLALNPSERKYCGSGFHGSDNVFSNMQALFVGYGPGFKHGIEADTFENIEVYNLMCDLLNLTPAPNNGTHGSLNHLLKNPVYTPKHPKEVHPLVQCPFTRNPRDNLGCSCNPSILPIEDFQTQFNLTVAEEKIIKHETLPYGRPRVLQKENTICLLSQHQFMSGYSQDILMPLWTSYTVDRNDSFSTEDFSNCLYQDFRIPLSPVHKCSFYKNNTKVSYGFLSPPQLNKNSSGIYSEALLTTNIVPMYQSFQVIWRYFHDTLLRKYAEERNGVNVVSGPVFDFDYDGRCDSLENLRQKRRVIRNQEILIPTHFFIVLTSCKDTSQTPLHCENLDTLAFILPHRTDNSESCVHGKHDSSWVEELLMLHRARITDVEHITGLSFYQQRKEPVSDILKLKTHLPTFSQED
Method in brief: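 Human NPP1 (4−5 μg) or NPP3 (12−14 μg) cell lysate in mM 1 CaCl2, 140 NaCl, 5 KCl, 50 Tris pH 8.5, 37 °C. Compound at 100 μM, 3 min preincubation, 100 μM pNP-TMP substrate. p-Nitrophenol read at 405 nm after 15 min. Blank with enzyme added at end subtracted. Activity without compound taken as 100%. At least two independent experiments in triplicate.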

[2] = target: T2, Ectonucleoside triphosphate diphosphohydrolase 1 (Homo sapiens) (UniProt P49961); test: Inhibition of human NTPDase1 at 100 uM using ATP as substrate preincubated for 3 mins followed by substrate addition measured after 10 mins by malachite green reagent-based assay
T2 sequence (whole entry): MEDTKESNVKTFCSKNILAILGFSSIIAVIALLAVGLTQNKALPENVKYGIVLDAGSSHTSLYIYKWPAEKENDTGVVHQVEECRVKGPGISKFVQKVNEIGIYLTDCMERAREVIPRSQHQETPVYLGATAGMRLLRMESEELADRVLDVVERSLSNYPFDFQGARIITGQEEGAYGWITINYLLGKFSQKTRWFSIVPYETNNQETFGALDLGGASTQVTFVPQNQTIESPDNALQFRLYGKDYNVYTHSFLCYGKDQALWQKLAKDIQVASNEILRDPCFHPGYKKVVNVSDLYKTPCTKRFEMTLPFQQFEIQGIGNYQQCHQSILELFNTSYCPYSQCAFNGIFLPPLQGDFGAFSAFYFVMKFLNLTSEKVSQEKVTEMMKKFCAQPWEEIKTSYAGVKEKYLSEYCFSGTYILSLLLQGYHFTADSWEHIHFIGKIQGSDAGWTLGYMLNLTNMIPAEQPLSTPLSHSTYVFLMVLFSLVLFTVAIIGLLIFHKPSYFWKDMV
Method in brief: (§1)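 Compound at 100 μM, 3 min preincubation, 100 μM ATP, 10 min. Stopped with malachite green; Pi read at 630 nm. Blank with enzyme added after stop subtracted. Activity with ATP alone taken as 100%.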

[3] = target: T3, Ectonucleoside triphosphate diphosphohydrolase 8 (Homo sapiens) (UniProt Q5MY95); test: Inhibition of human NTPDase8 at 100 uM using ATP as substrate preincubated for 3 mins followed by substrate addition measured after 10 mins by malachite green reagent-based assay; method in brief: as §1
T3 sequence (whole entry): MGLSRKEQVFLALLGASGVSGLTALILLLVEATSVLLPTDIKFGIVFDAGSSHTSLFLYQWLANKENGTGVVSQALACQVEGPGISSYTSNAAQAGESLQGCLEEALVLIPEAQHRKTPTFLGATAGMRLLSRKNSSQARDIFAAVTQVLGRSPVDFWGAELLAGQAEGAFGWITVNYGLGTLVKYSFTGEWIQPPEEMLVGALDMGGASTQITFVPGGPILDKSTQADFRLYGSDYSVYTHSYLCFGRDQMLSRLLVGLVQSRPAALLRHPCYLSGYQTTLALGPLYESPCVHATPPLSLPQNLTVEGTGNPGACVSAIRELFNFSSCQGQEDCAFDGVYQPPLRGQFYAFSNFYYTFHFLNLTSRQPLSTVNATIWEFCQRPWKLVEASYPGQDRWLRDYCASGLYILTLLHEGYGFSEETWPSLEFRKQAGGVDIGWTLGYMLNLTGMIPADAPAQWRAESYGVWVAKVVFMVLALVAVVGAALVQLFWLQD

[4] = target: P2Y purinoceptor 2 (Homo sapiens) (UniProt P41231); test: Agonist activity at recombinant human P2RY2 expressed in AD293 cells assessed as increase in intracellular calcium levels by Fluo-4/AM dye-based spectrofluorometer; format: functional, cell-based
P2Y purinoceptor 2 (Homo sapiens), sequence (P41231 whole entry): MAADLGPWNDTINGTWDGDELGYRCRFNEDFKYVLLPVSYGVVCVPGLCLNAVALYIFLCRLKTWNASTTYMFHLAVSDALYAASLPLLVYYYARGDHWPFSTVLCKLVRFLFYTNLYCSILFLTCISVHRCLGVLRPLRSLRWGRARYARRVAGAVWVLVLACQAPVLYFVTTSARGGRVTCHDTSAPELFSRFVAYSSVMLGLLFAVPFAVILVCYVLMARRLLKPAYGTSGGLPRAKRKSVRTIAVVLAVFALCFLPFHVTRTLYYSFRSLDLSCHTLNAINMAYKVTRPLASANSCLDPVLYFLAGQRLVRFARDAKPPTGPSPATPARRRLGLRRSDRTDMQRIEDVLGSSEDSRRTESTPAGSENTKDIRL
Method in brief: (§2)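 Human P2Y2, P2Y4 or P2Y6 receptor stably expressed in AD293 cells. Compound at 100 μM. Agonism read as change in intracellular calcium (Δ[Ca2+]i), with UDP or UTP as control.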

[5] = target: P2Y purinoceptor 4 (Homo sapiens) (UniProt P51582); test: Agonist activity at recombinant human P2RY4 expressed in AD293 cells assessed as increase in intracellular calcium levels by Fluo-4/AM dye-based spectrofluorometer; format: functional, cell-based; method in brief: as §2
P2Y purinoceptor 4 (Homo sapiens), sequence (P51582 whole entry): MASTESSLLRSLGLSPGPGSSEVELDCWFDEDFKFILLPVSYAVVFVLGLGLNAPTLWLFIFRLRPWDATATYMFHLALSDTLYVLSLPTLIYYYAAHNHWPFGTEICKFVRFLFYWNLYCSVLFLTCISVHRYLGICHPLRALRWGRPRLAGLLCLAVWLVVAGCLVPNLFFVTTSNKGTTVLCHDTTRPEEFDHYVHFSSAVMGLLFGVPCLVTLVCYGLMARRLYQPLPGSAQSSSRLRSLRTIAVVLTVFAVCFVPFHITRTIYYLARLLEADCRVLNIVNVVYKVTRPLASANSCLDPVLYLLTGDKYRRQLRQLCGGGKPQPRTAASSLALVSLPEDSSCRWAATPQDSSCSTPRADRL

[6] = target: P2Y purinoceptor 6 (Homo sapiens) (UniProt Q15077); test: Agonist activity at recombinant human P2RY6 expressed in AD293 cells assessed as increase in intracellular calcium levels by Fluo-4/AM dye-based spectrofluorometer; format: functional, cell-based; method in brief: as §2
P2Y purinoceptor 6 (Homo sapiens), sequence (Q15077 whole entry): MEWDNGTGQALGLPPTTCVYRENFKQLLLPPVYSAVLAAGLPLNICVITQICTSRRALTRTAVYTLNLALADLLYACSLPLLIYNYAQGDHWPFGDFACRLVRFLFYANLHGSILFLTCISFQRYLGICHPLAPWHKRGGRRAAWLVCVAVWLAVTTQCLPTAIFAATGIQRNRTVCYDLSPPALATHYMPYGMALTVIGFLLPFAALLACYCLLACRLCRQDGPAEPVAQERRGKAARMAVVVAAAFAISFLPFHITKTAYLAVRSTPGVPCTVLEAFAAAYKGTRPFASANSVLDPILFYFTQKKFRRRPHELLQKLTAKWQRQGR

[7] = target: P2Y purinoceptor 6 (Homo sapiens) (UniProt Q15077); test: Agonist activity at recombinant human P2RY6 expressed in AD293 cells assessed as increase in intracellular IP1 levels; format: functional, cell-based
Method in brief: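 Human P2Y6 receptor stably expressed in AD293 cells. Compound at 100 μM. Gq activation read as accumulation of inositol 1-phosphate (IP1).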

Row | Structure (SMILES) | inhibition [1] [%] | inhibition [2] | inhibition [3] | Activity [4] | Activity [5] | Activity [6] | Activity [7]
1 | O=c1ccn([C@@H]2O[C@H](COP(=S)(S)OP(=O)(O)OP(=O)(O)O)[C@@H](O)[C@H]2O)c(=O)[nH]1 (stereo partly specified) | 100 | inactive | inactive | inactive | inactive | Active | Active
2 | O=c1ccn([C@@H]2O[C@H](COP(=S)(S)OP(=O)(O)CP(=O)(O)O)[C@@H](O)[C@H]2O)c(=O)[nH]1 (stereo partly specified) | 80 to 100 | 15% | 15% | inactive | inactive | Active | inactive
3 | O=c1ccn([C@@H]2O[C@H](COP(=S)(S)OP(=O)(O)O)[C@@H](O)[C@H]2O)c(=O)[nH]1 (stereo partly specified) | 80 to 100 | 15% | 15% | inactive | inactive | Active | Active
